# Assay results from ChEMBL document CHEMBL1152452, “Modifications incorporated in CpG motifs of oligodeoxynucleotides lead to antagonist activity of toll-like receptors 7 and 9” (2009).
# Calls of active or inactive are those of the source. The calls are words filed in the database; no cut-off is given here.
# What was measured:
# [1] = target: T1, Toll-like receptor 9 (Mus musculus) (UniProt Q9EQU3); test: Activation of mouse TLR9 expressed in HEK293 cells assessed as NF-kappaB level at 1 ug/mL after 18 hrs by reporter gene assay; type: cell-based
# T1 sequence (whole entry): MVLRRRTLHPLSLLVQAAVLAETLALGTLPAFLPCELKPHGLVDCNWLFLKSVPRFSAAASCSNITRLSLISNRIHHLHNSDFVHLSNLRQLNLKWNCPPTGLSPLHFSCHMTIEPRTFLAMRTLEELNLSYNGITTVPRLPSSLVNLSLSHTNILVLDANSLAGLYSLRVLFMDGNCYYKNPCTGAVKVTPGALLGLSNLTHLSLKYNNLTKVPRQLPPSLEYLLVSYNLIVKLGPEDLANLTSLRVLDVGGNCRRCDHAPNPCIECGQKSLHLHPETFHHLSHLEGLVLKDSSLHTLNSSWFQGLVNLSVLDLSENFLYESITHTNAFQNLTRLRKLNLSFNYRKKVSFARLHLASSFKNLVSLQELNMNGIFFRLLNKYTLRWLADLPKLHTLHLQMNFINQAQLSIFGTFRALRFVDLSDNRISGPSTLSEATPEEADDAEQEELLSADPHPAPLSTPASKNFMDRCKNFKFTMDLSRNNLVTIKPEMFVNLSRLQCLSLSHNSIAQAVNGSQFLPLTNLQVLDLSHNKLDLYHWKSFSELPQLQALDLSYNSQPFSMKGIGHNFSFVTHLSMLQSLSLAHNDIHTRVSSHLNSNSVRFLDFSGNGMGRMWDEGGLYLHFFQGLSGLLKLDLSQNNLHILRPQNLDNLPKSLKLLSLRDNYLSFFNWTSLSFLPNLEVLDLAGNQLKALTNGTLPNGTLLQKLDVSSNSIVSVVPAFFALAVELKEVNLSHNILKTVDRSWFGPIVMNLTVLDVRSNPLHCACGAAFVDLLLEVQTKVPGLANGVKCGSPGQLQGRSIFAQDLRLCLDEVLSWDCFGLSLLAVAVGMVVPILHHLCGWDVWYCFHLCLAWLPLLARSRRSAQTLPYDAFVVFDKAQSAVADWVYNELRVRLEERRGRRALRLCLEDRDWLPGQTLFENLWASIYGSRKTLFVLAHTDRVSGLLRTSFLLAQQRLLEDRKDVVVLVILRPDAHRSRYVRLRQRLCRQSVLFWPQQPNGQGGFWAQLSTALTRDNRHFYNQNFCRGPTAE
# Procedure, shortened: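 HEK293 cells stably expressing mouse TLR9 were transiently transfected with a SEAP reporter for 6 h, then stimulated with ODN at 0.1, 0.3 or 1 μg/mL for 18 h. Reporter expression is given as fold change in NF-κB activity over medium. Representative of two independent experiments.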
# J774 = test: Activation of NF-kappaB in mouse J774 cells at 2.5 ug/ml after 1 hr by EMSA; type: cell-based
# Procedure, shortened: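 Murine J774 macrophages in DMEM with 10% FBS and antibiotics, plated at 5×10^6 cells/well. ODNs were given alone or together for 1 h. For inhibition, the agonist ODN at 0.5 μg/mL was co-incubated with the modified ODN at 2.5 μg/mL. Nuclear extracts were resolved by EMSA on native polyacrylamide gels and read by autoradiography.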
# Splenocyte [2] = test: Immunostimulatory activity in C57BL/6 mouse splenocytes assessed as induction of IL12 secretion at 2 to 10 ug/ml after 24 hrs by sandwich ELISA; type: functional, cell-based
# Procedure, shortened: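 C57BL/6 splenocytes (mice 5–8 weeks) at 5 × 10^6 cells/mL in RPMI complete medium. ODNs dissolved in PBS were added and the cells incubated at 37 °C for 24 h. Supernatant IL-12 or IL-6 was measured by sandwich ELISA. Runs were done two or three times, in duplicate per concentration.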
# Splenocyte [3] = test: Inhibition of 5'-CTATCTGACGTTCTCTGT-3'-induced IL12 secretion in C57BL/6 mouse splenocytes at 4 ug/ml after 24 hrs by sandwich ELISA; type: functional, cell-based
# Procedure, shortened: (§1)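 Splenocytes from 5–8-week C57BL/6 mice, 5 × 10^6 cells/mL in RPMI complete medium, were co-incubated with the TLR9 agonist ODN (1 µg/mL) plus test ODN at 1 or 4 µg/mL, or over a concentration series, at 37 °C for 24 h. Supernatant IL-12 or IL-6 was measured by sandwich ELISA. Runs were done in duplicate, with three independent experiments.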
# Splenocyte [4] = test: Inhibition of 5'-CTATCTGACGTTCTCTGT-3'-induced IL6 secretion in C57BL/6 mouse splenocytes at 4 ug/ml after 24 hrs by sandwich ELISA; type: functional, cell-based; procedure, shortened: as §1
# Mus musculus [5] = test: Immunostimulatory activity in C57BL/6 mouse assessed as induction of IL10 level in serum at 2 mg/kg, sc after 2 hrs by Luminex multiplex assay; type: functional, organism-based; set-up: dose 2 mg/kg
# Procedure, shortened: (§2)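 Female C57BL/6 mice, 5–6 weeks old, n = 3, received a single 2 mg/kg subcutaneous ODN injection in the right flank. Blood was taken by retro-orbital bleeding 2 h later. Naive mice served as baseline. Representative of three experiments.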
# Mus musculus [6] = test: Immunostimulatory activity in C57BL/6 mouse assessed as induction of MCP1 level in serum at 2 mg/kg, sc after 2 hrs by Luminex multiplex assay; type: functional, organism-based; set-up: dose 2 mg/kg; procedure, shortened: as §2
# Mus musculus [7] = test: Immunostimulatory activity in C57BL/6 mouse assessed as induction of KC level in serum at 2 mg/kg, sc after 2 hrs by Luminex multiplex assay; type: functional, organism-based; set-up: dose 2 mg/kg; procedure, shortened: as §2
# Mus musculus [8] = test: Immunostimulatory activity in C57BL/6 mouse assessed as induction of IL12 level in serum at 2 mg/kg, sc after 2 hrs by sandwich ELISA; type: functional, organism-based; set-up: dose 2 mg/kg; procedure, shortened: as §2
# Mus musculus [9] = test: Immunostimulatory activity in C57BL/6 mouse assessed as inhibition of 5'-CTATCTGACGTTCTCTGT-3'-induced MIP-1alpha production in serum at 2 mg/kg, sc administered 24 hrs prior to 5'-CTATCTGACGTTCTCTGT-3' challenge measured after 2 hrs by Luminex multiplex assay; type: functional, organism-based; set-up: dose 2 mg/kg
# Procedure, shortened: (§3)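 C57BL/6 mice received 2 mg/kg ODN sc in one flank. After 24 h, the TLR9 agonist ODN was given at 0.5 mg/kg sc in the opposite flank. Blood was drawn 2 h later and serum cytokines/chemokines were quantified by Luminex multiplex assay. Percent inhibition was taken against the agonist alone. Representative of three experiments.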
# Mus musculus [10] = test: Immunostimulatory activity in C57BL/6 mouse assessed as inhibition of 5'-CTATCTGACGTTCTCTGT-3'-induced TNFalpha production in serum at 2 mg/kg, sc administered 24 hrs prior to 5'-CTATCTGACGTTCTCTGT-3' challenge measured after 2 hrs by Luminex multiplex assay; type: functional, organism-based; set-up: dose 2 mg/kg; procedure, shortened: as §3
# Mus musculus [11] = test: Immunostimulatory activity in C57BL/6 mouse assessed as inhibition of 5'-CTATCTGACGTTCTCTGT-3'-induced IL10 production in serum at 2 mg/kg, sc administered 24 hrs prior to 5'-CTATCTGACGTTCTCTGT-3' challenge measured after 2 hrs by Luminex multiplex assay; type: functional, organism-based; set-up: dose 2 mg/kg; procedure, shortened: as §3
# Mus musculus [12] = test: Immunostimulatory activity in C57BL/6 mouse assessed as inhibition of 5'-CTATCTGACGTTCTCTGT-3'-induced MCP1 production in serum at 2 mg/kg, sc administered 24 hrs prior to 5'-CTATCTGACGTTCTCTGT-3' challenge measured after 2 hrs by Luminex multiplex assay; type: functional, organism-based; set-up: dose 2 mg/kg; procedure, shortened: as §3
SMILES,Activity [1],Activity (J774),Activity (Splenocyte [2]),Activity (Splenocyte [3]),Activity (Splenocyte [4]),Activity (Mus musculus [5]),Activity (Mus musculus [6]),Activity (Mus musculus [7]),Activity (Mus musculus [8]),Activity (Mus musculus [9]),Activity (Mus musculus [10]),Activity (Mus musculus [11]),Activity (Mus musculus [12])
CO[C@@H]1[C@H](OP(=O)(S)OC[C@H]2O[C@@H](n3cnc4c(=O)[nH]c(N)nc43)C[C@@H]2OP(=O)(S)OC[C@H]2O[C@@H](n3cc(C)c(=O)[nH]c3=O)C[C@@H]2OP(=O)(S)OC[C@H]2O[C@@H](n3cc(C)c(=O)[nH]c3=O)C[C@@H]2OP(=O)(S)OC[C@H]2O[C@@H](n3ccc(N)nc3=O)C[C@@H]2OP(=O)(S)OC[C@H]2O[C@@H](n3cc(C)c(=O)[nH]c3=O)C[C@@H]2OP(=O)(S)OC[C@H]2O[C@@H](n3ccc(N)nc3=O)C[C@@H]2OP(=O)(S)OC[C@H]2O[C@@H](n3cc(C)c(=O)[nH]c3=O)C[C@@H]2OP(=O)(S)OC[C@H]2O[C@@H](n3cnc4c(=O)[nH]c(N)nc43)C[C@@H]2OP(=O)(S)OC[C@H]2O[C@@H](n3cc(C)c(=O)[nH]c3=O)C[C@@H]2O)[C@@H](COP(=O)(S)O[C@H]2C[C@H](n3cnc4c(N)ncnc43)O[C@@H]2COP(=O)(S)O[C@H]2C[C@H](n3cnc4c(=O)[nH]c(N)nc43)O[C@@H]2COP(=O)(S)O[C@H]2C[C@H](n3cc(C)c(=O)[nH]c3=O)O[C@@H]2COP(=O)(S)O[C@H]2C[C@H](n3ccc(N)nc3=O)O[C@@H]2COP(=O)(S)O[C@H]2C[C@H](n3cc(C)c(=O)[nH]c3=O)O[C@@H]2COP(=O)(S)O[C@H]2C[C@H](n3cnc4c(N)ncnc43)O[C@@H]2COP(=O)(S)O[C@H]2C[C@H](n3cc(C)c(=O)[nH]c3=O)O[C@@H]2COP(=O)(S)O[C@H]2C[C@H](n3ccc(N)nc3=O)O[C@@H]2CO)O[C@H]1n1ccc(N)nc1=O (stereo not given in full),inactive,inactive,Active,Active,Active,inactive,inactive,inactive,inactive,Active,Active,Active,Active
COC1[C@H](n2cc(C)c(N)nc2=O)O[C@H](COP(=O)(S)O[C@H]2C[C@H](n3cnc4c(N)ncnc43)O[C@@H]2COP(=O)(S)O[C@H]2C[C@H](n3cnc4c(=O)[nH]c(N)nc43)O[C@@H]2COP(=O)(S)O[C@H]2C[C@H](n3cc(C)c(=O)[nH]c3=O)O[C@@H]2COP(=O)(S)O[C@H]2C[C@H](n3ccc(N)nc3=O)O[C@@H]2COP(=O)(S)O[C@H]2C[C@H](n3cc(C)c(=O)[nH]c3=O)O[C@@H]2COP(=O)(S)O[C@H]2C[C@H](n3cnc4c(N)ncnc43)O[C@@H]2COP(=O)(S)O[C@H]2C[C@H](n3cc(C)c(=O)[nH]c3=O)O[C@@H]2COP(=O)(S)O[C@H]2C[C@H](n3ccc(N)nc3=O)O[C@@H]2CO)[C@H]1OP(=O)(S)OC[C@H]1O[C@@H](n2cnc3c(=O)[nH]c(N)nc32)C[C@@H]1OP(=O)(S)OC[C@H]1O[C@@H](n2cc(C)c(=O)[nH]c2=O)C[C@@H]1OP(=O)(S)OC[C@H]1O[C@@H](n2cc(C)c(=O)[nH]c2=O)C[C@@H]1OP(=O)(S)OC[C@H]1O[C@@H](n2ccc(N)nc2=O)C[C@@H]1OP(=O)(S)OC[C@H]1O[C@@H](n2cc(C)c(=O)[nH]c2=O)C[C@@H]1OP(=O)(S)OC[C@H]1O[C@@H](n2ccc(N)nc2=O)C[C@@H]1OP(=O)(S)OC[C@H]1O[C@@H](n2cc(C)c(=O)[nH]c2=O)C[C@@H]1OP(=O)(S)OC[C@H]1O[C@@H](n2cnc3c(=O)[nH]c(N)nc32)C[C@@H]1OP(=O)(S)OC[C@H]1O[C@@H](n2cc(C)c(=O)[nH]c2=O)C[C@@H]1O (stereo not given in full),inactive,inactive,Active,,,inactive,inactive,inactive,inactive,Active,Active,Active,Active
COC1[C@H](n2cnc3c(=O)[nH]c(N)nc32)O[C@H](COP(=O)(S)O[C@H]2C[C@H](n3cc(C)c(N)nc3=O)O[C@@H]2COP(=O)(S)O[C@H]2C[C@H](n3cnc4c(N)ncnc43)O[C@@H]2COP(=O)(S)O[C@H]2C[C@H](n3cnc4c(=O)[nH]c(N)nc43)O[C@@H]2COP(=O)(S)O[C@H]2C[C@H](n3cc(C)c(=O)[nH]c3=O)O[C@@H]2COP(=O)(S)O[C@H]2C[C@H](n3ccc(N)nc3=O)O[C@@H]2COP(=O)(S)O[C@H]2C[C@H](n3cc(C)c(=O)[nH]c3=O)O[C@@H]2COP(=O)(S)O[C@H]2C[C@H](n3cnc4c(N)ncnc43)O[C@@H]2COP(=O)(S)O[C@H]2C[C@H](n3cc(C)c(=O)[nH]c3=O)O[C@@H]2COP(=O)(S)O[C@H]2C[C@H](n3ccc(N)nc3=O)O[C@@H]2CO)[C@H]1OP(=O)(S)OC[C@H]1O[C@@H](n2cc(C)c(=O)[nH]c2=O)C[C@@H]1OP(=O)(S)OC[C@H]1O[C@@H](n2cc(C)c(=O)[nH]c2=O)C[C@@H]1OP(=O)(S)OC[C@H]1O[C@@H](n2ccc(N)nc2=O)C[C@@H]1OP(=O)(S)OC[C@H]1O[C@@H](n2cc(C)c(=O)[nH]c2=O)C[C@@H]1OP(=O)(S)OC[C@H]1O[C@@H](n2ccc(N)nc2=O)C[C@@H]1OP(=O)(S)OC[C@H]1O[C@@H](n2cc(C)c(=O)[nH]c2=O)C[C@@H]1OP(=O)(S)OC[C@H]1O[C@@H](n2cnc3c(=O)[nH]c(N)nc32)C[C@@H]1OP(=O)(S)OC[C@H]1O[C@@H](n2cc(C)c(=O)[nH]c2=O)C[C@@H]1O (stereo not given in full),inactive,inactive,Active,,,inactive,inactive,inactive,inactive,Active,Active,Active,Active
